The source made the active and inactive calls. The calls are words filed in the database; no cut-off is given here.

Broadly, the ED50 is the dose that gives a 50% effect, or the effect in half of the subjects. High values mean a need for a large dose, low ones an effect at a small dose.

One test concerns Mus musculus. As to the kind of experiment: Compound was tested for its ability to antagonize the catalepsy produced in mice after sc administration. The class given is functional. Summed up: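 Male Swiss albino mice (21-25 g), groups of 10-12. Reserpine 5 mg/kg ip given 17 h before sc test drug. Catalepsy checked before dosing and at 0.5, 1, 2, 3.5 and 5 h: mouse placed on a rubber stopper (5 cm diameter, 2.5 cm high) for 3 min; staying on counts as cataleptic. Quantal ED50 = dose reversing catalepsy in 50% of mice.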

For test [1], the system named is Rattus norvegicus. In words: Compound was evaluated for its ability to induce locomotion in rats rendered akinetic by bilateral anterolateral hyphalamic injection of 6-OHDA at 10 Po mg/kg dose after sc administration. In kind it is functional. In outline: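 Male Sprague-Dawley rats with bilateral 6-OHDA lesions of the anterolateral hypothalamus were tested 4 days after lesioning, dosed, and placed in an open field. Ambulation (all four limbs placed in one square = one score) was counted over six 2-min periods within 2 h. Result is the cumulative ambulation score, mean ± SEM. Doses refer to the base.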

The test system of test [2] is Rattus norvegicus. As to the kind of experiment: Contralateral turning characteristic was measured in rat at 5 po mg/kg dose. The class given is functional. Summed up: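 Male Sprague-Dawley rats with unilateral 6-OHDA lesions of the nigrostriatal pathway, in groups of 4-5, were reused at intervals of at least 1 week. After dosing, each rat was placed straight into a rotometer and recorded continuously until rotation ceased. Result is total contralateral turns, mean ± SEM. Doses refer to the base.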

The test system of test [3] is Rattus norvegicus. As to the kind of experiment: Compound was evaluated for its ability to induce locomotion in rats rendered akinetic by bilateral anterolateral hyphalamic injection of 6-OHDA at 30 mg/kg dose after sc administration; I=Inactive. In kind it is functional, organism-based. Also noted: dose 30 mg/kg. In outline:
(§1)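 Male Sprague-Dawley rats with 6-OHDA lesions of the anterolateral hypothalamus on both sides; tested 4 days after lesioning. Compound given sc, then rats placed in an open field. Ambulation recorded in 2-min periods across 2 h; one score = all four limbs placed in one square. Readout is the cumulative ambulation score (mean ± SEM).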

Test [4] deals with Rattus norvegicus. As to the kind of experiment: Compound was evaluated for its ability to induce locomotion in rats rendered akinetic by bilateral anterolateral hyphalamic injection of 6-OHDA at 2.5 mg/kg dose after sc administration. The class given is functional. Particulars: route subcutaneous. Summed up: as §1
Test [5] deals with Rattus norvegicus. As to the kind of experiment: Contralateral turning characteristic of dopamine agonist was measured in rat at 10 Sc mg/kg dose. The class given is functional. Summed up:
(§2)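 Male Sprague-Dawley rats with unilateral 6-OHDA nigrostriatal lesions, groups of 4-5, reused at least 1 week apart. Dosed po or sc as stated, placed at once in a rotometer, and rotation recorded continuously until it stopped. Readout is total contralateral turns (mean ± SEM). Doses given as base.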

The subject of test [6] is Rattus norvegicus. In words: Contralateral turning characteristic of dopamine agonist was measured in rat at 10 Po mg/kg dose. The class given is functional. In outline:
as §2

The target of test [7] is Dopamine receptor (Rattus norvegicus) (UniProt P25115+P19020+P30729+P18901+P61169). In words: Dopamine receptor agonistic activity measured as Contralateral turning characteristic was measured in rat at 2.5 Sc mg/kg dose. In kind it is functional, organism-based. Summed up: as §2
In test [8] the test system is Rattus norvegicus. In words: Compound was evaluated for its ability to induce locomotion in rats rendered akinetic by bilateral anterolateral hyphalamic injection of 6-OHDA at 10 mg/kg dose after sc administration. To be noted: route subcutaneous. The class given is functional. Summed up:
as §1

In test [9] the test system is Rattus norvegicus. As to the kind of experiment: Effect of pretreatment with alpha-MPT on the rotational behavior induced by the compound (5 mg/kg, sc) in rats with 6-OHDA induced lesions (indicates that it acted directly on DA receptors). In kind it is functional.
Test [10] concerns Rattus norvegicus. In words: Ability to induce locomotion in rats rendered akinetic by bilateral anterolateral hyphalamic injection of 6-OHDA at 2.5 mg/kg dose after sc administration. In kind it is functional. Particulars: route subcutaneous. Summed up:
as §1

Regarding `CC(C)C[C@H]1C(=O)N2CCC[C@H]2[C@]2(O)O[C@](NC(=O)[C@@H]3C=C4c5cccc6[nH]c(Br)c(c56)C[C@H]4N(C)C3)(C(C)C)C(=O)N12` [BROMOCRIPTINE], it took a dose of 2.3 mg/kg to reach the 50% effect level in the test on Mus musculus (ED50). Also, the Ambulation score with Rattus norvegicus [1] is on record as 112. Further, in the test with Rattus norvegicus [2], the Activity amounted to 1805.

In the case of `CN(C)C1CCc2ccc3c(ccn3C)c2C1` (stereo not given), the 50% effective dose (ED50) in the test on Mus musculus is above 30 mg/kg. Besides, the Ambulation score entry in the test with Rattus norvegicus [3] is “inactive”.

`CN(C)C1CCc2ccc3[nH]ccc3c2C1` (stereo not given): in the test on Rattus norvegicus [4], the Ambulation score was 378. In addition, the Activity stood at 4540 in the test on Rattus norvegicus [5] and 4947 with Rattus norvegicus [6]. The molecule also showed an ED50 with Mus musculus of 5.8 mg/kg.

For the molecule `CCCN(CCC)C1CCc2ccc3c(ccn3C)c2C1` (stereo not given), in the test on Mus musculus, the 50% effective dose (ED50) stood at 5 mg/kg. The same molecule showed an Activity in test [7] below 300. Also, in the test with Rattus norvegicus [8], the Ambulation score is recorded as below 100.

Molecule `CCCN(CCC)C1CCc2ccc3[nH]ccc3c2C1` (stereo not given) had a 50% effective dose (ED50) with Mus musculus of 2.3 mg/kg. In addition, in the test on Rattus norvegicus [9], the Activity amounted to 3460. Besides, the Ambulation score in the test with Rattus norvegicus [10] is 287.

(Values after ChEMBL document CHEMBL1123170, “Drug design via pharmacophore identification. Dopaminergic activity of 3H-benz[e]indol-8-amines and their mode of interaction with the dopamine receptor” (1986).)
